Laboratory results: ChEMBL document CHEMBL4406830, “Galloyl esters of trans-stilbenes are inhibitors of FASN with anticancer activity on non-small cell lung cancer cells” (Eur J Med Chem, 2019)
pIC50: −log10 of the molar value. Activity calls are given as the source filed them. No cut-off for these calls is given here.

Key:
NCI-H1703 [1] = assay: Antiproliferative activity against human NCI-H1703 cells expressing FASN assessed as reduction in cell viability after 72 hrs by MTS assay; assay type: functional, cell-based; settings: NCI-H1703, 72 h
Outline: (§1)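 ATCC-sourced cells. H1299, H1650, H1703 and PC-9 were grown in RPMI 1640 with 10% FBS. A549 was grown in high-glucose DMEM with 10% FBS and 1 mM pyruvate. SAEC was grown in BEGM. Cells were seeded at 3 × 10^3 per well (H1650 3.5 × 10^3) and left to attach overnight. Serial dilutions from DMSO stocks were added, 0.1% DMSO final, for 72 h at 37 °C, 5% CO2. Medium was replaced, MTS added, and A490 read after 2 h. IC50 was taken from % viability versus log concentration, 3 experiments.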

[2] = Selectivity index, ratio of IC50 for human SAE cells lacking FASN expression to IC50 for human NCI-H1703 cells expressing FASN
Outline: (§2)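 Index is the SAEC IC50 divided by the IC50 in the FASN-expressing NSCLC line. IC50s came from MTS viability after 72 h exposure at 37 °C, 5% CO2, DMSO 0.1% v/v. Absorbance was read at 490 nm after 2 h. The fit was % viability against log concentration, with 4 technical repeats and 3 independent experiments. NSCLC lines were grown in RPMI/10% FBS; SAEC in BEGM.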

NCI-H1299 = assay: Antiproliferative activity against human NCI-H1299 cells expressing FASN assessed as reduction in cell viability after 72 hrs by MTS assay; assay type: functional, cell-based; settings: NCI-H1299, 72 h; outline: as §1
[3] = Selectivity index, ratio of IC50 for human SAE cells lacking FASN expression to IC50 for human NCI-H1299 cells expressing FASN expression; outline: as §2
NCI-H1650 = assay: Antiproliferative activity against human NCI-H1650 cells expressing FASN assessed as reduction in cell viability after 72 hrs by MTS assay; assay type: functional, cell-based; settings: NCI-H1650, 72 h; outline: as §1
[4] = Selectivity index, ratio of IC50 for human SAE cells lacking FASN expression to IC50 for human NCI-H1650 cells expressing FASN; outline: as §2
PC-9 [5] = assay: Antiproliferative activity against human PC9 cells harboring FASN expression and EGFR delE746-A750 mutant assessed as reduction in cell viability after 72 hrs by MTS assay; assay type: functional, cell-based; settings: PC-9, 72 h; outline: as §1
[6] = Cytotoxicity against human SAE cells lacking FASN expression assessed as reduction in cell viability after 72 hrs by MTS assay; assay type: cell-based; outline: as §1
NCI-H1703 [7] = assay: Induction of apoptosis in human NCI-H1703 cells expressing FASN assessed as increase in late apoptotic cells at 100 uM after 72 hrs by Annexin-V FITC staining/PI-based flow cytometry; assay type: functional, cell-based
Outline: (§3)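 H1703 or PC-9 cells seeded at 1.5 × 10^5 cells/2 mL in 6-well plates and left to attach overnight. Treated at 100 µM, with a 0.1% DMSO vehicle control, at 37 °C and 5% CO2. Exposure is given as 72 h in the results and 48 h in the methods. Cells were harvested, rinsed in ice-cold PBS, stained with Annexin V-FITC/PI in binding buffer and read by flow cytometry. Early apoptosis was Annexin V+ only; late apoptosis was double positive. Triplicates.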

PC-9 [8] = assay: Induction of apoptosis in human PC9 cells harboring FASN expression and EGFR delE746-A750 mutant at 100 uM after 72 hrs by Annexin-V FITC/PI staining-based flow cytometry; assay type: functional, cell-based; outline: as §3
[9] = biological target: Fatty acid synthase (Homo sapiens) (UniProt P49327); assay: Inhibition of full length human FASN transfected in HeLa cell lysates at 10 uM using acetyl Co-A/malonyl Co-A as substrate preincubated with enzyme for 2 hrs followed by substrate addition measured after 10 mins in presence of NADPH by microplate reader analysis; assay type: subcellular; settings: Lysate
Outline: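 Human FASN was made by in vitro translation from a FASN plasmid. Lysate was diluted 3:7 in 100 mM potassium phosphate, pH 6.5, 1 mM EDTA. It was preincubated with compound (10 µM final) for 2 h at 37 °C. Buffer containing acetyl-CoA (55 µM) and NADPH (330 µM) was added, then the reaction was started with malonyl-CoA (500 µM stock). A340 was read at 0 and 10 min; triplicates.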

[10] = biological target: Fatty acid synthase (Homo sapiens) (UniProt P49327); assay: (§4) Inhibition of FASN in human PC9 cells harboring FASN expression and EGFR delE746-A750 mutant assessed as disruption of AKT/FASN positive feedback loop by measuring decrease in FASN expression at 100 uM after 48 hrs by Western immunoblot based densitometric assay relative to control; assay type: cell-based
Outline: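 PC-9 or H1703 cells were seeded at 8 × 10^5 per 100 mm dish and treated for 48 h at 1 or 5 µM (or 5, 50 and 100 µM). RIPA lysates were BCA-quantified and run on 8% SDS-PAGE, then transferred to PVDF. Blots were probed for FASN, AKT, phospho-AKT S473 and GAPDH and detected by ECL. Bands were quantified by densitometry and normalised to vehicle control.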

[11] = biological target: Fatty acid synthase (Homo sapiens) (UniProt P49327); assay: as §4, with “measuring” for “measuring decrease in”, “hrs in presence of exogenous lipid concentrate” for “hrs”; assay type: cell-based
Outline: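 PC-9 cells were seeded at 8 × 10^5 per 100 mm dish, attached overnight, then treated 48 h with compound plus chemically defined lipid concentrate. Cells were lysed in RIPA with protease inhibitors and protein quantified by BCA. Lysates were run on 8% SDS-PAGE and blotted to PVDF. Blots were probed for FASN (1:2,000, PBS-T/milk block) and GAPDH. ECL detection; FASN/GAPDH densitometry normalised to untreated control.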

[12] = biological target: Fatty acid synthase (Homo sapiens) (UniProt P49327); assay: as §4, with “in ratio of phosphoAKT/AKT” for “in FASN”; assay type: cell-based
Outline: (§5)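 PC-9 cells were seeded at 8 × 10^5 per 100 mm dish and treated 48 h with compound, with or without chemically defined lipid concentrate (vehicle control included). RIPA lysates with protease inhibitors were BCA-quantified and run on 8% SDS-PAGE, then PVDF. Blots were probed for phospho-AKT Ser473 and total AKT (each 1:1,000, TBS-T/milk block). ECL detection; pAKT/AKT densitometry normalised to untreated control.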

[13] = biological target: Fatty acid synthase (Homo sapiens) (UniProt P49327); assay: as §4, with “ratio of phosphoAKT/AKT” for “decrease in FASN”, “hrs in presence of exogenous lipid concentrate” for “hrs”; assay type: cell-based; outline: as §5
[14] = Selectivity index, ratio of IC50 for human SAE cells lacking FASN expression to IC50 for human PC9 cells harboring FASN expression and EGFR delE746-A750 mutant; outline: as §2
A549 = assay: Antiproliferative activity against human A549 cells expressing FASN assessed as reduction in cell viability after 72 hrs by MTS assay; assay type: functional, cell-based; settings: A549, 72 h; outline: as §1
[15] = Selectivity index, ratio of IC50 for human SAE cells lacking FASN expression to IC50 for human A549 cells expressing FASN
Outline: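 The ratio IC50(SAEC)/IC50(NSCLC line) was calculated from 72 h MTS viability IC50 values.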

PC-9 [16] = assay: Antiproliferative activity against human PC9 cells harboring FASN expression and EGFR delE746-A750 mutant assessed as cell viability at 100 uM after 72 hrs in presence of exogenous lipid concentrate by MTS assay; assay type: functional, cell-based
Outline: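 PC-9 cells seeded at 3 × 10^3 cells/100 µL in RPMI 1640 and left to attach overnight. Compound added as for the viability assay, with DMSO at 0.1% v/v. After 6 h at 37 °C and 5% CO2, chemically defined lipid concentrate was added to 2% v/v final. Incubation then continued 72 h. Viability was read by MTS absorbance at 490 nm against untreated cells, in triplicate.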

[17] = biological target: Fatty acid synthase (Homo sapiens) (UniProt P49327); assay: Inhibition of full length human FASN transfected in HeLa cell lysates at 150 uM using acetyl Co-A/malonyl Co-A as substrate preincubated with enzyme for 2 hrs followed by substrate addition measured after 10 mins in presence of NADPH by microplate reader analysis; assay type: subcellular; settings: Lysate
Outline: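 Human FASN was made by coupled in vitro translation of a FASN plasmid; the legend calls this HeLa cell lysate. Lysate was diluted 3:7 in 100 mM potassium phosphate pH 6.5 with 1 mM EDTA, then preincubated with compound for 2 h at 37 °C. Buffer containing acetyl-CoA (55 µM) and NADPH (330 µM) was added, and the reaction started with malonyl-CoA solution (500 µM). A340 was read at 0 and 10 min, and inhibition taken against untreated lysate. Triplicates.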

Sequence of Fatty acid synthase (Homo sapiens) (P49327 whole entry, looked up): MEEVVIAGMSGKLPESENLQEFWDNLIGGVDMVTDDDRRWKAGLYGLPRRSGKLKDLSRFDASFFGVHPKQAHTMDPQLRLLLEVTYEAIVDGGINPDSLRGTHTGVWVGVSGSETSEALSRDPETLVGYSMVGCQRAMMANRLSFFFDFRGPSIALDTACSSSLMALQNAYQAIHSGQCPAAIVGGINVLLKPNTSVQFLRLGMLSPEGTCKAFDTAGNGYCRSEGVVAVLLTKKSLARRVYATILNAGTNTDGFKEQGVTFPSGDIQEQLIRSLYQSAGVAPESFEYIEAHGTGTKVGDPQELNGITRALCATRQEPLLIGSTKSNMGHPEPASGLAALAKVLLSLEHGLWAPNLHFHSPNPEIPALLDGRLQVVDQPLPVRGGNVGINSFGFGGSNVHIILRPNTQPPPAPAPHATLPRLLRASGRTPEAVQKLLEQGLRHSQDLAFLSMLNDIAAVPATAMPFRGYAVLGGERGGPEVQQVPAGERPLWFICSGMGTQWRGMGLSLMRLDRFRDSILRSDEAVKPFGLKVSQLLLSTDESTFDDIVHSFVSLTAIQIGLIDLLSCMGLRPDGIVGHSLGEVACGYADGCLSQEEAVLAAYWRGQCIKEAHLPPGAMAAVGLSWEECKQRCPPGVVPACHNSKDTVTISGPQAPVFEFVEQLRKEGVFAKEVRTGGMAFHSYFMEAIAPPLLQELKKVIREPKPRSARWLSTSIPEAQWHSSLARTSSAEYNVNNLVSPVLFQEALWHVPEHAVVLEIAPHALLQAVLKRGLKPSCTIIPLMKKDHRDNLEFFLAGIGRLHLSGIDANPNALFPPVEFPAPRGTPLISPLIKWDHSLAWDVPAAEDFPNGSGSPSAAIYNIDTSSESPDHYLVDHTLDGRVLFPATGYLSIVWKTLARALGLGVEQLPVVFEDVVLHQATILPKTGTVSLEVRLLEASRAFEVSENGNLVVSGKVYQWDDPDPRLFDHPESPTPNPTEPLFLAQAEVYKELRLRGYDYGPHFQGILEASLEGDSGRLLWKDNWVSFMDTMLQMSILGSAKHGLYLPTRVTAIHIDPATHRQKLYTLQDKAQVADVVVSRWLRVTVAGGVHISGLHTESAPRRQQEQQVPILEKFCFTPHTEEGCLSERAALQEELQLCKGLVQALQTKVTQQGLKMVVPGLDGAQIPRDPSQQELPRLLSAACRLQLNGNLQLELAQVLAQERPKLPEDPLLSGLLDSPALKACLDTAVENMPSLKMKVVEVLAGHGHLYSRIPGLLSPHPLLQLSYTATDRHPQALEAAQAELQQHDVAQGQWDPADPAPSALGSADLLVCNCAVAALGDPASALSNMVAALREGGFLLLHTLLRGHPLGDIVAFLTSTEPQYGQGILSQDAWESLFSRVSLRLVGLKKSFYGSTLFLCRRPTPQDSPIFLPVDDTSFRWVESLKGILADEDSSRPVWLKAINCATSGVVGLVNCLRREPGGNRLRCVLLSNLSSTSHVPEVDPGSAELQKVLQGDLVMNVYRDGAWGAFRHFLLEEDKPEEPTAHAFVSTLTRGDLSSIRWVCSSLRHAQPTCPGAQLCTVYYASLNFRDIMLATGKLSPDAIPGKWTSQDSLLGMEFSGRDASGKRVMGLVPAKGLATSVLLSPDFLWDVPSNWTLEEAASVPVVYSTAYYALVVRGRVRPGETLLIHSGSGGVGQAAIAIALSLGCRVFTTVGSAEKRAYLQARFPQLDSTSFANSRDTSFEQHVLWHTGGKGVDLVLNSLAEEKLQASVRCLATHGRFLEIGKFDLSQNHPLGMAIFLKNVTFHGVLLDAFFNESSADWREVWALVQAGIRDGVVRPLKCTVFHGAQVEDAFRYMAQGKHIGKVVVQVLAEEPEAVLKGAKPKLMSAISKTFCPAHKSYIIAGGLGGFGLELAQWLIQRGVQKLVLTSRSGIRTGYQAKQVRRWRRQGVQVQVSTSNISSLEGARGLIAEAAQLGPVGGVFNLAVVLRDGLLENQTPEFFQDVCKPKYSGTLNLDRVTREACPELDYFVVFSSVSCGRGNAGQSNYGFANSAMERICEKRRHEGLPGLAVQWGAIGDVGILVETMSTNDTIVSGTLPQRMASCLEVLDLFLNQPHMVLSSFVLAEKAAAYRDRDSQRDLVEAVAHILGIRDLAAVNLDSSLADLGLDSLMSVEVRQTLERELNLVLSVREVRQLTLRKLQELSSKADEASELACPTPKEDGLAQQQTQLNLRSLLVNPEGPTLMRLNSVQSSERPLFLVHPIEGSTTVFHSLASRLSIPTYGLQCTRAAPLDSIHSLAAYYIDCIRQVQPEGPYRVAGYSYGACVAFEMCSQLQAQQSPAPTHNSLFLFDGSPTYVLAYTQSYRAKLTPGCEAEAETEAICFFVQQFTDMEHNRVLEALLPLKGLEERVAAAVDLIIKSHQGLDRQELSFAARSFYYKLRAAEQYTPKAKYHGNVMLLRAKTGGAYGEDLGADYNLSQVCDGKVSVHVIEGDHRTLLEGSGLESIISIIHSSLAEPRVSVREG

## O=C(O[C@@H]1Cc2c(O)cc(O)cc2O[C@@H]1c1cc(O)c(O)c(O)c1)c1cc(O)c(O)c(O)c1 [EPIGALOCATECHIN GALLATE]
NCI-H1703 [1]
  pIC50: 4.77
[2]
  Ratio IC50: 6.4
NCI-H1299
  pIC50: 4.69
[3]
  Ratio IC50: 5.3
NCI-H1650
  pIC50: 4.61
[4]
  Ratio IC50: 4.4
PC-9 [5]
  pIC50: 4.11
[6]
  pIC50: 3.96
NCI-H1703 [7]
  Activity: Active
PC-9 [8]
  Activity: Active
[9]
  inhibition: inactive
[10]
  Ratio: 0.06
[11]
  Ratio: 0.89
[12]
  Ratio: 0.14
[13]
  Ratio: 0.67
[14]
  Ratio IC50: 1.4
A549
  pIC50: 3.73
[15]
  Ratio IC50: 0.6
PC-9 [16]
  inhibition: inactive
[17]
  inhibition: Active
